Five molecules from ChEMBL document CHEMBL3826885, “Similarities and differences in affinity and binding modes of tricyclic pyrimido- and pyrazinoxanthines at human and rat adenosine receptors” (Bioorg Med Chem, 2016) can be followed below.

The target of assay [1] is Adenosine receptor A2a (Rattus norvegicus, UniProt P30543). Kind of assay: Displacement of [3H]MSX2 from adenosine receptor A2a in rat brain striatal membranes. It counts as cell membranes, Membrane. The gist of the method: (§1)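 Native rat receptors: A1 in brain cortical membranes with [3H]CCPA, A2A in brain striatal membranes, from frozen unstripped rat brains. Compounds were first screened at a single high concentration in three independent experiments. Active compounds then had full inhibition curves over at least 3 orders of magnitude of concentration.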
(In general: In a radioligand displacement assay an active substance lowers the binding of a labelled ligand.)

The target of assay [2] is T1, Adenosine receptor A1 (Rattus norvegicus) (UniProt P25099).
T1 sequence (whole entry): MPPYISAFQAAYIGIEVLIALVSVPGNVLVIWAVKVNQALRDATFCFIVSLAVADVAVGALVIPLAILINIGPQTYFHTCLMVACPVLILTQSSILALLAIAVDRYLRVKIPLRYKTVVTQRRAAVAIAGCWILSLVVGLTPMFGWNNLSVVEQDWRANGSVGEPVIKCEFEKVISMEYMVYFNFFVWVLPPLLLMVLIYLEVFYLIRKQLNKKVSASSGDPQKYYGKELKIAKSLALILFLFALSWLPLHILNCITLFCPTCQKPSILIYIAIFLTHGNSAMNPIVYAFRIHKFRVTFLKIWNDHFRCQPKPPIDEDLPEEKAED
Kind of assay: Displacement of [3H]CCPA from adenosine receptor A1 in rat brain cortical membranes at 1 uM. The class given is cell membranes. The procedure, abridged: as §1

For assay [3], the target named is T2, Adenosine receptor A3 (Homo sapiens, UniProt P0DMS8).
T2 sequence (P0DMS8 whole entry): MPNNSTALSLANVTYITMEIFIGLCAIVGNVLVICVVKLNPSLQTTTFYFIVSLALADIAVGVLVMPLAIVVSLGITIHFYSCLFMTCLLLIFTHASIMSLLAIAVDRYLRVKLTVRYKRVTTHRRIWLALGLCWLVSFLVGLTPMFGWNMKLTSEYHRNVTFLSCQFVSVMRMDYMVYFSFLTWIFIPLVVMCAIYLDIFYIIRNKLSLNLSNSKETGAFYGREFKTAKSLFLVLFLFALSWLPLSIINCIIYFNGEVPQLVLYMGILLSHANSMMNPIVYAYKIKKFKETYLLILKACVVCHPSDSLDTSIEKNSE
Kind of assay: Displacement of [3H]PSB-11 from recombinant human adenosine receptor A3 expressed in CHO cell membranes.

For assay [4], the target named is T3, Adenosine receptor A1 (Rattus norvegicus, UniProt P25099).
T3 sequence (P25099 whole entry): T1 sequence (whole entry)
The experiment in a line: Displacement of [3H]CCPA from adenosine receptor A1 in rat brain cortical membranes. It counts as cell membranes. The gist of the method:
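Native rat receptors: A1 in brain cortical membranes with [3H]CCPA, A2A in brain striatal membranes, from frozen unstripped rat brains. Compounds were first screened at a single high concentration in three independent experiments.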

Assay [5] has as its target T4, Adenosine receptor A3 (Homo sapiens) (UniProt P0DMS8).
T4 sequence (whole entry): T2 sequence (P0DMS8 whole entry)
The experiment in a line: Displacement of [3H]PSB11 from recombinant human adenosine receptor A3 expressed in CHO cell membranes at 1 uM. The procedure, abridged:
(§2)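 Membranes came from CHO cells expressing recombinant receptors (human A1, A2A, A2B, A3; rat A2B, A3). Radioligands were [3H]CCPA for A1 and [3H]PSB-11 or [3H]NECA for A3. A single high concentration was screened first, in three experiments for A1/A2A and two for A2B/A3. Full inhibition curves spanning at least 3 log units were run for potent compounds.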

Assay [6] concerns the target T5, Adenosine receptor A2b (Homo sapiens) (UniProt P29275).
T5 sequence (whole entry): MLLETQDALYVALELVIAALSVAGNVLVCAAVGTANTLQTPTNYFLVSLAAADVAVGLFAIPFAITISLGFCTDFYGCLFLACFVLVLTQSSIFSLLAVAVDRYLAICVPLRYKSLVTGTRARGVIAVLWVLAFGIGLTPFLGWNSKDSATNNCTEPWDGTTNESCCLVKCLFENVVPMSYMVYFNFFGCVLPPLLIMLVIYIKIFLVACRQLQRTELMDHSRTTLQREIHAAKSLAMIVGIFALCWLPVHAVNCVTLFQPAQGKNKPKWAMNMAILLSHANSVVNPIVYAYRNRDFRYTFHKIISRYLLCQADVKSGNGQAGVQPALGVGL
Kind of assay: Displacement of [3H]PSB-603 from recombinant human adenosine receptor A2b expressed in CHO cell membranes at 1 uM. The gist of the method: as §2

The target of assay [7] is T6, Adenosine receptor A2b (Homo sapiens, UniProt P29275).
T6 sequence (P29275 whole entry): T5 sequence (whole entry)
Kind of assay: Displacement of [3H]PSB-603 from recombinant human adenosine receptor A2b expressed in CHO cell membranes. The gist of the method:
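Membranes came from CHO cells expressing recombinant receptors (human A1, A2A, A2B, A3; rat A2B, A3). Radioligands were [3H]CCPA for A1 and [3H]PSB-11 or [3H]NECA for A3. A single high concentration was screened first, in three experiments for A1/A2A and two for A2B/A3.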

Assay [8] concerns the target Adenosine receptor A2a (Rattus norvegicus) (UniProt P30543). Kind of assay: Displacement of [3H]MSX2 from Adenosine receptor A2a in rat brain striatal membranes at 1 uM. It counts as cell membranes. The following applies: Membrane. The gist of the method:
as §1

pKi: −log10 of the molar value.

Chain of Adenosine receptor A2a (Rattus norvegicus) (P30543 whole entry): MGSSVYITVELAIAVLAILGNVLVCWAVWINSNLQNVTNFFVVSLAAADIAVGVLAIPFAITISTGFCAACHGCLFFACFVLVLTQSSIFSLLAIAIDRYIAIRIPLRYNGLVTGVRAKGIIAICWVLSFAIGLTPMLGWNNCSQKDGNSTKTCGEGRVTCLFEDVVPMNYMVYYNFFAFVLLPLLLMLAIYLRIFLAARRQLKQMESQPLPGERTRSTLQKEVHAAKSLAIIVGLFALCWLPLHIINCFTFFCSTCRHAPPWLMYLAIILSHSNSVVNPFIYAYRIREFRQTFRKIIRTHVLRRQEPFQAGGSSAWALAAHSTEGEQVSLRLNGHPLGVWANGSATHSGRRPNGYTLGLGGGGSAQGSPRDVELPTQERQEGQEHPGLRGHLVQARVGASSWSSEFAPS
Chain of Adenosine receptor A2a (P30543 whole entry): as above

Usually pKi stands for the negative decadic logarithm of the Ki, by convention in mol/L. The term inhibition denotes the drop in the measured response relative to a control, in per cent. In the case of `CCN(CC)CCOc1ccc(N2CCCn3c2nc2c3c(=O)n(C)c(=O)n2C)cc1`, the pKi in assay [1], in assay [3], in assay [4] and in assay [7] was below 6.00 each time. For the same molecule, the inhibition was -3% in assay [2], 3% in assay [5], -5% in assay [6] and 12% in assay [8].
In the case of `CN(C)CCOc1ccc(N2CCCn3c2nc2c3c(=O)n(C)c(=O)n2C)cc1`, the pKi in assay [1], in assay [3], in assay [4] and in assay [7] was below 6.00 throughout. Further, the inhibition in assay [2] is 2%; in assay [5], -1%; in assay [6], 1%; in assay [8], 3%.
For the molecule `CCCn1c(=O)c2c(nc3n2CCCN3c2ccc(OCCN3CCCCC3)cc2)n(CCC)c1=O`, the pKi in assay [1] was below 6.00; in assay [3], below 6.00; in assay [4], 6.60; in assay [7] it was below 6.00. Further, the inhibition in assay [2] stood at 44%; in assay [5] it was 29%; in assay [6], 18%; in assay [8], 44%.
As to `Cn1c(=O)c2c(nc3n2CCCN3c2ccc(OCCN3CCCCC3)cc2)n(C)c1=O`, the pKi in assay [1], in assay [3], in assay [4] and in assay [7] was below 6.00 in each case. For the same molecule, the inhibition in assay [2] was 0%; in assay [5], 6%; in assay [6], -1%; in assay [8] it was -4%.
Consider `CCn1c(=O)c2c(nc3n2CCCN3c2ccc(OCCN(C)C)cc2)n(CC)c1=O`, for which the pKi in assay [1] is below 6.00; in assay [3], below 6.00; in assay [4], 6.53; in assay [7], below 6.00. Further, the inhibition is 36% in assay [2], -1% in assay [5], 29% in assay [6] and 27% in assay [8].
